High-throughput results deposited in PubChem BioAssay by several laboratories.
Only some compounds are listed: those with a hit (about 2.2% of all), similar ones and a draw of the others.
Env fusion inh: blocks HIV Env-driven cell-cell fusion; HeLa-JRFL Env/CEM21 cell fusion, luciferase; inhibition, % at 12.3 µM; 360,000 tested, 1.1% active; AID 651610;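 active = mean replicate inhibition score of at least 50 and every replicate individually at or above 50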;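 note: 0% = plate neutral controls and 100% = maraviroc near 300 nM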
NR2E3 ag-1: human photoreceptor-specific nuclear receptor agonism | 360,000 tested, 0.35% active | CHO-S Gal4-NCOR/VP16-NR2E3 two-hybrid, luciferase | inhibition of corepressor binding, % at 3.98 µM | AID 602229 | Q9Y5X4;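 active = inhibition above the mean of all tested compounds plus 3 SD, cut at about 70% in these data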;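 note: 0% = DMSO with NR2E3 transfected cells and 100% = cells lacking NR2E3 construct; higher means lower luciferase signal from less NR2E3 corepressor binding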
Target sequence (Q9Y5X4 whole entry, looked up, the tested form may be a part): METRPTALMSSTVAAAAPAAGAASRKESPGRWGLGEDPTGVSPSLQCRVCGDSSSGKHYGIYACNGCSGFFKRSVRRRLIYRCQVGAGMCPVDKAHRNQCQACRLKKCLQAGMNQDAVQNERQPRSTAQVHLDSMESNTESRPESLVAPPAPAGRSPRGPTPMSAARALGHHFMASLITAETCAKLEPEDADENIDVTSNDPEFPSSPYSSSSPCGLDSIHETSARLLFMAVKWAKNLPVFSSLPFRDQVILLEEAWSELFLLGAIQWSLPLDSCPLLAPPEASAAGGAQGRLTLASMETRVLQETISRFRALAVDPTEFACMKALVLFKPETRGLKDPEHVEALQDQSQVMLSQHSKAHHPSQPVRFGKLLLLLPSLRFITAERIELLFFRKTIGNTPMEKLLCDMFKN
GAA850 FXN act: activators of GAA850 frataxin (FXN) promoter; HEK293 lucGAA850 FXN promoter luciferase reporter, 24 h; percent of 10 µM SAHA response; activation, % at 6 µM; 360,000 tested, 0.56% active; AID 540364;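 active = activation above the average of all compounds screened plus 3 SD, cutoff fixed separately per campaign, cut at about 7.5% in these data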;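 note: 0% = DMSO wells and 100% = 10 µM SAHA wells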
GalR3 antagonist: blocks the human galanin receptor 3 | O60755 | 360,000 tested, 0.44% active | inhibition, % at 3 µM | AID 651719 | HEK293 GalR3-CNG cAMP membrane potential fluorescence; galR3 body fused to GalR1 C-terminus;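 active = inhibition above the screen-wide average plus 3 SD, cut at about 13% in these data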;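 note: forskolin and galanin both at EC90 stimulate the cells; cAMP rise reported by CNG channel membrane potential dye signal; 0% = forskolin plus galanin with DMSO and 100% = forskolin alone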
NR2E3 ag-2: activates human photoreceptor nuclear receptor NR2E3; GST-NR2E3/biotin-RetCOR TR-FRET, 1536-well; inhibition of corepressor binding, % at 4.78 µM; 320,000 tested, 0.12% active; AID 2300;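 active = percent inhibition above the cutoff of mean plus 3 SD of all tested compounds, set per screening campaign, cut at about 20% in these data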;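 note: 0% = DMSO wells and 100% = biotin wells as full block of FRET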
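Test system: GST-NR2E3 and biotin-RetCOR proteins | Quantity: 1.35 nM GST-tagged NR2E3 final | Medium: Tris pH 7.5 | Also added: 7 nM biotin-RetCOR | Dosing: Compound at 4.8 µM, single dose | Timing: 5 h at 4 °C | Detection: Time-resolved FRET | Read-out basis: Percent inhibition | Benchmarks: Biotin wells as high control, 0.6% DMSO wells as low control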
V-ATPase pHluor: alters yeast V-ATPase proton transport. 350,000 tested, 0.37% active. S. cerevisiae, pHLuorin cytosolic pH fluorescence. response, % at 10 µM. AID 504577; in the data active = response mostly above about 7.3%, no sharp cut-off; inactive = mostly below about 5.4%; note: actives read high
An asterisk follows results filed as active; [ ] = remark or other dose.

COc1ccc(-c2nc(-c3ccccn3)no2)cc1 was read as Env fusion inh 62*, NR2E3 ag-1 36, GAA850 FXN act -13, GalR3 antagonist -5, NR2E3 ag-2 -5 and V-ATPase pHluor -2.
`O=C(Cc1ccncc1)N[C@H]1CC[C@@H](CCn2cc(-c3ccccc3F)nn2)O[C@@H]1CO` gave Env fusion inh 72*[16.7 µM].
For Cc1ccc(CNc2nc(Cl)c(C#N)s2)cc1 the results were Env fusion inh -33, NR2E3 ag-1 -80, GAA850 FXN act 6, GalR3 antagonist -2, NR2E3 ag-2 0 and V-ATPase pHluor 15*.
Screening C[C@H](CO)N1C[C@H](C)[C@H](CN(C)Cc2ccc3c(c2)OCO3)Oc2ccc(NS(C)(=O)=O)cc2C1=O returned Env fusion inh -8[16.7 µM].
For Cc1noc(C)c1S(=O)(=O)Nc1ccc2c(c1)C(=O)N([C@@H](C)CO)C[C@H](C)[C@@H](CN(C)S(=O)(=O)c1ccc(Cl)cc1)OCCCC[C@H](C)O2 the results were Env fusion inh 22[16.7 µM].
Screening Cn1c(SCC(=O)c2ccc(F)cc2)nc2cccnc21 returned NR2E3 ag-1 -16, GAA850 FXN act 0, GalR3 antagonist -3, NR2E3 ag-2 -4 and V-ATPase pHluor 2.
For COc1cccc(C(=O)Nc2ccc3c(c2)C(=O)N(C)C[C@H](OC)[C@@H](C)CN(CCc2ccccc2)[C@H](C)CO3)c1 the results were Env fusion inh 55*[16.7 µM].
CCC(C(=O)OCC(=O)N1C(C)CCCC1C)c1ccccc1 (stereo not drawn) was read as Env fusion inh -1, NR2E3 ag-1 -15, GAA850 FXN act 0, GalR3 antagonist -6, NR2E3 ag-2 2 and V-ATPase pHluor 284*.
`C[C@@H]1CN([C@H](C)CO)C(=O)c2cccc(NC(=O)C3CCCCC3)c2O[C@@H]1CN(C)C` gave Env fusion inh 3[16.7 µM].
Screening CCOC(=O)c1cnc(-n2nc(C)cc2C)nc1NCc1ccc2c(c1)OCO2 returned Env fusion inh -9, NR2E3 ag-1 82*, GAA850 FXN act -1, GalR3 antagonist -4, NR2E3 ag-2 2 and V-ATPase pHluor -3.
Screening C/C(=N/NS(=O)(=O)c1ccc(Br)cc1)c1c[nH]c2ccccc12 returned Env fusion inh 66*, NR2E3 ag-1 -18, GAA850 FXN act 1, GalR3 antagonist -2, NR2E3 ag-2 -3 and V-ATPase pHluor -2.
`C[C@@H]1CN([C@@H](C)CO)C(=O)c2cc(NS(C)(=O)=O)ccc2O[C@@H](C)CCCCO[C@H]1CN(C)Cc1ccncc1` gave Env fusion inh 0[16.7 µM].
For C[C@@H]1CCCCO[C@H](CN(C)Cc2ccc(C(=O)O)cc2)[C@@H](C)CN([C@@H](C)CO)C(=O)c2cc(NC(=O)C3CCCCC3)ccc2O1 the results were Env fusion inh -1[16.7 µM].
For CC(C)NC(=O)N(C)C[C@H]1Oc2ccc(NS(C)(=O)=O)cc2C(=O)N([C@@H](C)CO)C[C@H]1C the results were Env fusion inh 15[16.7 µM].
For Cc1ccc(S(=O)(=O)Nc2ccc3c(c2)CC(=O)N([C@@H](C)CO)C[C@@H](C)[C@H](CN(C)Cc2ccc(Oc4ccccc4)cc2)O3)cc1 the results were Env fusion inh 73*[16.7 µM].
C[C@H](O)[C@@H]1C(=O)N2CCc3c([nH]c4cccc(-c5ccccc5)c34)[C@@H]2C[C@@H]1N(C)C(=O)OCc1ccccc1 was read as Env fusion inh 71* and GalR3 antagonist -4.
Screening O=C(Cc1ccncc1)NCC[C@@H]1CC[C@@H](NC(=O)Nc2cccc(F)c2)[C@H](CO)O1 returned Env fusion inh -5[16.7 µM].
Fc1ccc(-c2nc3c4ccccc4ccn3c2Cc2ccsc2)cc1 was read as Env fusion inh 57*, NR2E3 ag-1 -59 and GalR3 antagonist -3.
Screening O=S(=O)(c1ccc(Cl)cc1)N1CCCN(c2nc3ccc(Cl)cc3s2)CC1 returned Env fusion inh 91*, NR2E3 ag-1 -5, GAA850 FXN act 0, GalR3 antagonist -1, NR2E3 ag-2 0 and V-ATPase pHluor -2.
Screening O=C(N[C@H]1CC[C@H](CCNC(=O)C2CCC2)O[C@H]1CO)c1ccncc1 returned Env fusion inh 15[16.7 µM].
C[C@H]1CCCCO[C@@H](CN(C)Cc2ccc3c(c2)OCO3)[C@@H](C)CN([C@@H](C)CO)C(=O)c2cc(NC(=O)Nc3ccc4c(c3)OCO4)ccc2O1 was read as Env fusion inh 84*[16.7 µM].
`CN(C)CC1CCC/C(=C\c2ccc(OC(=O)c3ccc(Cl)cc3)cc2)C1=O` (stereo not drawn) gave Env fusion inh 60*, NR2E3 ag-1 -57, GAA850 FXN act -4, GalR3 antagonist -6 and V-ATPase pHluor 0.
Screening COc1ccc(-c2c(S(=O)(=O)c3ccccc3)cnn2-c2ccccc2)cc1 returned Env fusion inh 63*, NR2E3 ag-1 1, GAA850 FXN act -1, GalR3 antagonist -8, NR2E3 ag-2 -1 and V-ATPase pHluor 2.
CC1(Cc2ccccc2Cl)C(=O)Nc2cc(-c3ccccc3Cl)ccc21 (stereo not drawn) was read as Env fusion inh -3, NR2E3 ag-1 -8, GAA850 FXN act 1 and GalR3 antagonist -1.
Screening Cc1ccc(C(=O)C[n+]2cc(-c3ccc(C)cc3)n3c2CCCCC3)cc1 returned Env fusion inh 68*, NR2E3 ag-1 3, GAA850 FXN act -7, GalR3 antagonist 20*, NR2E3 ag-2 2 and V-ATPase pHluor 7.
For COc1ccc(S(=O)(=O)Nc2cccc3c2O[C@H](CN(C)S(=O)(=O)c2ccc(Cl)cc2)[C@@H](C)CN([C@@H](C)CO)C3=O)cc1 the results were Env fusion inh -59[16.7 µM].
For Cc1ccc(S(=O)(=O)Nc2cccc3c2O[C@@H](CN(C)C(=O)NC2CCCCC2)[C@@H](C)CN([C@H](C)CO)C3=O)cc1 the results were Env fusion inh 29[16.7 µM].
For CC(C)C(=O)Nc1ccc2c(c1)C(=O)N(C)[C@@H]1CC[C@H](CC(=O)NCCCN(C)C)O[C@@H]1CO2 the results were Env fusion inh 18[16.7 µM].
For CC(C)CC(COCc1ccc(C(F)(F)F)cc1)N1CCN(C(=O)c2ccc(C(F)(F)F)cc2)CCC1=O (stereo not drawn) the results were Env fusion inh 58*, NR2E3 ag-1 -25, GAA850 FXN act -1, GalR3 antagonist -4, NR2E3 ag-2 3 and V-ATPase pHluor 1.
